Results from PMC6557127 (Journal of molecular and cellular cardiology, 2019).

Columns and labels:
[1] = Blood pressure and renal function with acute IV infusion; format: in vivo, Fischer rats; settings: mean ± SEM, n=4/group; for UV (urine flow): 60 min clearance; for UNaV (urinary sodium excretion rate): flame photometry; for GFR (glomerular filtration rate): inulin clearance; for ΔMAP (change in mean arterial pressure): normal rats
Method in brief: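 Male Fischer rats (about 2 months, 200–250 g) under isoflurane (2–3% in oxygen) had jugular vein, carotid artery and bladder catheters. After 30 min equilibration with IV inulin and saline, test compound or 0.9% saline vehicle was infused IV with inulin for 75 min, including a 15 min lead-in. BP was recorded and urine collected over a 60 min clearance period. Urinary sodium was measured by flame photometry and inulin by anthrone; GFR was taken from inulin clearance. n=4/group.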

[2] = tested on: human cardiac fibroblasts (HCFs); assay: Differentiation to myofibroblasts; format: cell-based; settings: 10^−6 M, TGFβ−1 5 ng/mL
Method in brief: (§1)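 Fibroblasts were serum-starved in 0.01% FBS for 48 h, then given TGFβ-1 (5 ng/ml) with or without test compound (10−6 M) for 24, 48 and 72 h. For immunostaining, cells were fixed in 4% formaldehyde, permeabilised with 0.2% Triton X-100, and stained with anti-α-SMA (1:200, 4 °C overnight), a Texas Red secondary and DAPI; confocal images were scored as corrected total cell fluorescence. For western blots, NP-40 lysates were probed for α-SMA and normalised to GAPDH.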

Plasma CNP-like levels = format: in vivo, Fischer rats; settings: low, medium and high dose (4.55, 45.5, 455 pmol/kg/min) IV infusion 75 min, normal rats, RIA, n=4/group
Method in brief: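 They then received a 75 min continuous IV infusion (15 min lead-in) of native peptide, analogue or 0.9% saline vehicle with inulin. Infusion rate was weight-adjusted. Blood was taken after the 60 min clearance period. A non-equilibrium RIA used a CNP-sequence antibody (standard curve 0.5–128 pg; <1% cross-reactivity with ANP, BNP).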

[3] = tested on: human renal fibroblasts (HRFs); assay: Live-cell real-time proliferation imaging; format: cell-based; settings: 10^−6 M, similar to vehicle (Supplemental Table 1)
[4] = tested on: human cardiac fibroblasts (HCFs); assay: Fibroblast proliferation quantified by cell counting, HCFs; format: cell-based; settings: 10^−6 M, TGFβ−1 5 ng/ml, 72 hours, trypan blue, Cedex XS Analyzer (Supplemental Table 2)
Method in brief: (§2)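 Fibroblasts at passages 4–8, purity checked by vimentin immunostaining, were counted, seeded in complete medium and held overnight at 37 °C, 5% CO2. Medium was replaced with fresh medium containing TGFβ-1 (5 ng/ml) alone or with test compound (10−8, 10−7 or 10−6 M) for 8 or 72 h. Cells were then trypsinized, stained with 0.2% trypan blue and counted on an automated analyzer.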

[5] = tested on: human renal fibroblasts (HRFs); assay: cGMP generation in human primary renal fibroblasts; format: cell-based
Method in brief: (§3)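 Primary human cardiac and renal fibroblasts, checked for purity by vimentin staining, were used at passages 4–8. Cells grown to 80% confluency were treated for 10 min with buffer (HBSS, 0.1% BSA, 2 mM HEPES, 0.5 mM IBMX) alone or with test compound at 10−8, 10−7 or 10−6 M. Cells were washed in PBS and lysed in 0.1 M HCl, and intracellular cGMP was measured by ELISA.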

[6] = tested on: human cardiac fibroblasts (HCFs); assay: Live-cell real-time proliferation imaging; format: cell-based; settings: 10^−6 M, similar to vehicle (Supplemental Table 1)
parental HEK293 cells = assay: cGMP generation in parental; format: cell-based, human; settings: levels similar to vehicle treatment (Supplemental Figure 2)
Method in brief: (§4)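 HEK293 cells stably expressing human pGC-A or pGC-B, or parental cells, were kept in DMEM with 10% FBS and 250 ug/ml G418. Cells were grown overnight to 80–90% confluency. They were treated for 10 min with serial concentrations (10−10 to 10−6 M) in HBSS containing 0.1% BSA, 2 mM HEPES and 0.5 mM IBMX; buffer alone served as vehicle. After a PBS wash and lysis in 0.1 M HCl, intracellular cGMP was measured by ELISA.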

[7] = tested on: human renal fibroblasts (HRFs); assay: Differentiation to myofibroblasts; format: cell-based; settings: 10^−6 M, TGFβ−1 5 ng/mL
Method in brief: as §1

human pGC-B receptor = molecular target: T1, human pGC-B receptor (Homo sapiens, UniProt P20594); assay: cGMP generation in HEK293 cells overexpressing human pGC-B; format: cell-based; settings: 10 min
T1 sequence (P20594 23-1047): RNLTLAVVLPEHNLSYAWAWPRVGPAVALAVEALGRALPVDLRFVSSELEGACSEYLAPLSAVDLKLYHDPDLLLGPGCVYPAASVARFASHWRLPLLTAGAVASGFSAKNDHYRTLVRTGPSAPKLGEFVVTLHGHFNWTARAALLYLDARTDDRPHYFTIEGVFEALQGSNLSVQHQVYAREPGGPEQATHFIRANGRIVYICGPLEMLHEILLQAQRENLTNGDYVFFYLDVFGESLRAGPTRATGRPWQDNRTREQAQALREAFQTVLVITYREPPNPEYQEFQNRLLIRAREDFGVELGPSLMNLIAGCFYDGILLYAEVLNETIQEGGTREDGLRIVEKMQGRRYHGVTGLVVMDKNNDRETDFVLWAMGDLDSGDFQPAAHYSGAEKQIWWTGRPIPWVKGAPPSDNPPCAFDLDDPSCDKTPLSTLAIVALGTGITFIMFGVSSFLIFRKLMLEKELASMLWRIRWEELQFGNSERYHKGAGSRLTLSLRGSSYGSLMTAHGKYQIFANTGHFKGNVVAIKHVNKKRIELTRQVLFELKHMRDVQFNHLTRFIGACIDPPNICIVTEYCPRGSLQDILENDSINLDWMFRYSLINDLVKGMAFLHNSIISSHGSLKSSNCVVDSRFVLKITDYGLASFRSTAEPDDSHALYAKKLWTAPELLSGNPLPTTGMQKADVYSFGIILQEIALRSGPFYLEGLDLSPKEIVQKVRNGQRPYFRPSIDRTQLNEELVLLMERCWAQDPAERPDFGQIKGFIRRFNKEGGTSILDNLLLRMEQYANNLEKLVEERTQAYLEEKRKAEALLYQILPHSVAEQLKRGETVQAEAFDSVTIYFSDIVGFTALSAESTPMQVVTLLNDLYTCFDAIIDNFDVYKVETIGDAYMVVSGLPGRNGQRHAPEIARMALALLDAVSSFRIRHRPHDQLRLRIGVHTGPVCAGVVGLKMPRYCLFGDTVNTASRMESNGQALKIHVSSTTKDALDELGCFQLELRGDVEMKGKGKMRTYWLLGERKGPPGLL
Method in brief: as §4

[8] = tested on: human cardiac fibroblasts (HCFs); assay: cGMP generation in human primary cardiac fibroblasts; format: cell-based; settings: 10^−8, 10^−7 and 10^−6 M, 10 min, 0.5 mM IBMX, cGMP ELISA, vs vehicle
Method in brief: as §3

[9] = tested on: human renal fibroblasts (HRFs); assay: Fibroblast proliferation quantified by cell counting, HRFs; format: cell-based; settings: 10^−6 M, TGFβ−1 5 ng/ml, 72 hours, trypan blue, Cedex XS Analyzer (Supplemental Table 2)
Method in brief: as §2

[10] = High = 455 pmol/kg/min IV infusion
[11] = Low = 4.55 pmol/kg/min IV infusion
[12] = Medium = 45.5 pmol/kg/min IV infusion
[13] = 48 and 72 hours (data not shown)
[14] = 24 hours, immunostaining and western blotting

For “NH2 - DLRVDTKSRAAWARLLQEHPNARKYKGANKKGLSKGCFGLKLDRIGSMSGLGC – COOH [C53]”, the “UV (urine flow)” value [1, 10] was 13.5 ± 2.0 µL/min, the “UNaV (urinary sodium excretion rate)” value [1, 10] was 1.1±0.3 uEq/min and the “GFR (glomerular filtration rate)” value [1, 10] was 1.1 ± 0.2 mL/min. The “ΔMAP (change in mean arterial pressure)” value [1, 10] was −3.7±2.6 mmHg, the “UV (urine flow)” value [1, 11] was 13.3 ± 2.0 µL/min and the “UNaV (urinary sodium excretion rate)” value [1, 11] was 0.9±0.2 uEq/min. For the same substance, the “GFR (glomerular filtration rate)” value [1, 11] was 1.2 ± 0.1 mL/min, the “ΔMAP (change in mean arterial pressure)” value [1, 11] was −0.5±1.0 mmHg and the “UV (urine flow)” value [1, 12] was 11.3 ± 0.8 µL/min. The “UNaV (urinary sodium excretion rate)” value [1, 12] was 1.0±0.1 uEq/min, the “GFR (glomerular filtration rate)” value [1, 12] was 1.5 ± 0.1 mL/min and the “ΔMAP (change in mean arterial pressure)” value [1, 12] was −1.4±1.1 mmHg. The “Reduction of differentiation of HCFs to myofibroblasts” value [2, 13] was “not sustained”, the “Differentiation of HCFs to myofibroblasts (α-SMA expression)” value [2, 14] was “significantly reduced the differentiation” and the “Plasma CNP-like levels (CLL)” value (Plasma CNP-like levels) was “increased plasma CLL levels in a dose-dependent manner”. The “HRFs proliferation in the absence of TGFβ−1 stimulation” value [3] was “had no effect on proliferation”, the “TGFβ−1 induced HCFs proliferation by cell counting” value [4] was “suppressed TGFβ−1 induced proliferation” and the “Intracellular cGMP in HRFs” value ([5]; 10^−8, 10^−7 and 10^−6 M, 10 min, 0.5 mM IBMX, cGMP ELISA, vs vehicle, dose-dependent) was “increased intracellular cGMP levels”. The “cGMP values in HRFs compared to HCFs” value ([5]; ratio HRFs/HCFs) was 16 fold, the “HCFs proliferation in the absence of TGFβ−1 stimulation” value [6] was “had no effect on proliferation” and the “cGMP generation in parental HEK293 cells” value (parental HEK293 cells) was “did not generate cGMP”. For the same substance, the “Reduction of differentiation of HRFs to myofibroblasts” value [7, 13] was “not sustained”, the “Differentiation of HRFs to myofibroblasts (α-SMA expression)” value [7, 14] was “significantly reduced the differentiation” and the “cGMP generation in HEK293 pGC-B cells compared to vehicle” value (human pGC-B receptor; 10^−8.5 to 10^−6 M, 0.5 mM IBMX, intracellular cGMP ELISA, triplicate) was “significant cGMP generation”. For the same substance, the “pGC-B receptor potency compared to CNP” value (human pGC-B receptor; HEK293 pGC-B cells, 10^−10 to 10^−6 M, cGMP ELISA) was “no difference observed”, the “Intracellular cGMP in HCFs” value [8] was “increased intracellular cGMP levels” and the “TGFβ−1 induced HRFs proliferation by cell counting” value [9] was “suppressed TGFβ−1 induced proliferation”.
